Laboratory results from ChEMBL document CHEMBL4477226, “Reduction Sensitive Lipid Conjugates of Tenofovir: Synthesis, Stability, and Antiviral Activity” (J Med Chem, 2016).
Structures can show the parent of a compound that is named as a salt.

How the values were obtained:
[1] = Half life in RPMI 1640 culture medium at 10^-3 M by HPLC analysis; type: physicochemical
[2] = Half life in human serum at 10^-3 M by HPLC analysis; type: ADME, cell-free
[3] = Half life in pH 7.4 Tris HCl buffer containing KCl at 10^-3 M by HPLC analysis; type: physicochemical
[4] = Half life in human gastric juice; type: ADME, tissue-based
[5] = Half life in pH 2 solution at 10^-3 M by HPLC analysis; type: physicochemical
[6] = Therapeutic index, ratio of CC50 for human HepG2.2.15 cells to EC50 for HBV infected in human HepG2.2.15 cells; type: toxicity, cell-based; conditions: read-out: Ratio CC50/EC50
[7] = Therapeutic index, ratio of CC50 for human PBMC to EC50 for HIV1 infected in human PBMC; type: toxicity; conditions: read-out: Ratio CC50/EC50
Procedure, shortened: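 TI is the ratio of PBMC CC50 (uninfected cells, 50% viability loss) to EC50 for 50% inhibition of HIV-1, both in μM; HIV-1 activity measured as reverse transcriptase in supernatants of infected PBMCs.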

[8] = system: PBMC; assay: (§1) Cytotoxicity against human PBMC assessed as reduction in cell viability by XTT assay; type: cell-based
Procedure, shortened: (§2)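 CC50 is the concentration in μM that reduces viability of uninfected PBMCs by 50%.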

[9] = system: Hepatitis B virus; assay: Antiviral activity against HBV infected in human HepG2.2.15 cells assessed as inhibition of viral DNA in cell supernatant incubated for 3 days in presence of 10% FBS followed by compound treatment in absence of 10% FBS for 3 days by qRT-PCR method; type: functional, organism-based; conditions: HepG2.2.15, 72 h
Procedure, shortened: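 HBV assay in HepG2.2.15 cells; viral DNA quantified by qPCR after 6 days of incubation.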

[10] = system: HepG2 2.2.15; assay: (§3) Cytotoxicity against human HepG2.2.15 cells assessed as reduction in cell viability after 6 days by XTT assay; type: cell-based; conditions: hepg2 2.2.15, 144 h
[11] = system: Human immunodeficiency virus 1; assay: Antiviral activity against HIV1 infected in human PBMC assessed as inhibition of viral replication by measuring reverse transcriptase activity in cell supernatant preincubated with cells followed by viral infection measured after 7 days by radioactive incorporation polymerization assay; type: functional, organism-based
Procedure, shortened: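 HIV-infected PBMCs; antiviral activity read as reverse transcriptase in cell supernatants; EC50 is the concentration in μM that inhibits HIV-1 by 50%.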

[12] = as §1; type: cell-based; procedure, shortened: as §2
[13] = as §3; type: cell-based, HepG2 2.2.15; conditions: HepG2.2.15 cells
[14] = Stability in pH 7.4 phosphate buffered saline assessed as lipid adsorption on glass surface using silanized glassware measured up to 1440 mins by LC-MS analysis; type: physicochemical; conditions: buffer, pH 7.4, 24 h
[15] = Stability in pH 7.4 phosphate buffered saline assessed as lipid adsorption on glass surface using pyrex glassware measured up to 1440 mins by LC-MS analysis; type: physicochemical; conditions: buffer, pH 7.4, 24 h
[16] = Stability in pH 7.4 phosphate buffered saline assessed as lipid adsorption on glass surface using kimax glassware measured up to 1440 mins by LC-MS analysis; type: physicochemical; conditions: buffer, pH 7.4, 24 h
[17] = Half life in human plasma at 2 mg by LC-MS analysis; type: ADME, cell-free
Procedure, shortened: (§4)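 Compound incubated in human serum, PBS (pH 7.4), DMEM, or carbonate/bicarbonate buffer (pH 9). Aliquots were taken at several time points over 2 h, with a final sample at 24 h, and analysed by LC-MS to follow decomposition. Half-life was derived from loss of parent over time.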

[18] = Half life in pH 7.4 phosphate buffered saline at 2 mg using kimax glassware by LC-MS analysis; type: physicochemical; procedure, shortened: as §4
[19] = Stability in pH 9 Sodium carbonate/bicarbonate buffer at 2 mg by LC-MS analysis; type: physicochemical; conditions: in vitro; procedure, shortened: as §4
[20] = Half life in pH 9 Sodium carbonate/bicarbonate buffer at 2 mg using kimax glassware by LC-MS analysis; type: physicochemical; procedure, shortened: as §4
[21] = Therapeutic index, ratio of CC90 for human PBMC to EC90 for HIV1 infected in human PBMC; type: toxicity; conditions: read-out: TI
Procedure, shortened: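 HIV-1-infected human PBMCs; antiviral effect read as reverse transcriptase activity in culture supernatants. Toxicity measured as loss of viability in uninfected PBMCs. Index calculated as the cytotoxic concentration divided by the effective concentration at the 90% level (CC90/EC90).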

[22] = Stability in DMEM at 2 mg by LC-MS analysis; type: physicochemical; conditions: in vitro; procedure, shortened: as §4
[23] = Half life in DMEM at 2 mg using kimax glassware by LC-MS analysis; type: physicochemical; procedure, shortened: as §4
[24] = Half life in pH 7.4 phosphate buffered saline at 2 mg by LC-MS analysis; type: physicochemical; procedure, shortened: as §4
[25] = Oral bioavailability in rhesus monkey by HPLC analysis; type: ADME, organism-based, Macaca mulatta; conditions: in vivo
[26] = Oral bioavailability in rat at 30 mg/kg, administered through gastric intubation by HPLC analysis; type: ADME, organism-based; conditions: in vivo
[27] = Oral bioavailability in mouse; type: ADME, organism-based; conditions: in vivo

Row | Structure (SMILES) | selectivity ratio [6] | selectivity ratio [7] | CC50 [8] [µM] | EC50 [9] [µM] | EC50 [11] [µM] | further results
1 | Nc1ncnc2c1ncn2CCOCP(=O)(OCCSSCCO)OCCSSCCO |  |  |  |  |  | half-life at 1000 µM [1]: > 24 h; half-life at 1000 µM [2]: < 4.98 min; half-life at 1000 µM [3]: > 24 h; half-life [4]: > 24 h; half-life at 1000 µM [5]: > 24 h
2 | CCCCCCCCCCCCSSCCOP(=O)(O)CO[C@H](C)Cn1cnc2c(N)ncnc21 | > 30 | 8300 | 25 | 1.67 | 0.003 | CC50 [10]: > 50 µM
3 | CCCCCCCCCCCCCCCCSSCCOP(=O)(CO[C@H](C)Cn1cnc2c(N)ncnc21)Nc1ccccc1 (some centres undefined) |  | 7000 | 34.2 |  | 0.005 | 
4 | CCCCCCCCCCCCCCCCCCSSCCOP(=O)(CO[C@H](C)Cn1cnc2c(N)ncnc21)OCCSSCCCCCCCCCCCCCCCCCC | > 1 | > 76 |  | > 25 | 0.331 | CC50 [12]: > 25 µM; CC50 at 144 h [13]: > 25 µM
5 | CCCCCCCCCCCCCCCCSSCCOP(=O)(CO[C@H](C)Cn1cnc2c(N)ncnc21)OCc1ccccc1 (some centres undefined) |  | 2300 | 41.1 |  | 0.018 | 
6 | CCCCCCCCCCCCCCCCSSCCOP(=O)(CO[C@H](C)Cn1cnc2c(N)ncnc21)OCCC (some centres undefined) |  | 49 | 10.6 |  | 0.216 | 
7 | CCCCCCCCCCSSCCOP(=O)(O)CO[C@H](C)Cn1cnc2c(N)ncnc21 | > 1 | > 590 | > 50 | > 50 | 0.085 | CC50 [10]: > 50 µM
8 | CCCCCCCCCCSSCCOP(=O)(CO[C@H](C)Cn1cnc2c(N)ncnc21)OCCSSCCCCCCCCCC | > 1 | > 287 |  | > 100 | 0.349 | CC50 [12]: > 100 µM; CC50 at 144 h [13]: > 100 µM
9 | CCCCCCCCCCCCCCCCOCCCOC[C@H]1O[C@@H](n2ccc(=O)[nH]c2=O)[C@H](F)[C@@H]1O |  |  |  |  |  | Stability [14]: Unstable; Stability [15]: Unstable; Stability [16]: Stable
10 | C[C@H](Cn1cnc2c(N)ncnc21)OCP(=O)(O)OCCS |  |  | > 100 | 41.9 |  | CC50 [10]: > 100 µM
11 | CCCCCCCCCCCCCCCCSSCCOP(=O)(CO[C@H](C)Cn1cnc2c(N)ncnc21)OCC (some centres undefined) |  | 104 | 36.2 |  | 0.349 | 
12 | CCCCCCCCCCCCCCCCCCSSCCOP(=O)(O)CO[C@H](C)Cn1cnc2c(N)ncnc21 | > 50 | 11000 | 6.36 | 0.505 | 0.0006 | CC50 [10]: > 50 µM
13 | CCCCCCCCCCCCSSCCOP(=O)(CO[C@H](C)Cn1cnc2c(N)ncnc21)OCCSSCCCCCCCCCCCC | > 1 | > 85 |  | > 100 | 1.18 | CC50 [12]: > 100 µM; CC50 at 144 h [13]: > 100 µM
14 | CCCCCCCCCCCCCCCCSSCCOP(=O)(O)CO[C@H](C)Cn1cnc2c(N)ncnc21.N | 1200 to 1250 | 22000 | 14.3 | 0.02 | 0.00065 | t1/2 [17]: > 24 h; half-life [18]: < 2 h; Stability [19]: Unstable; half-life [20]: < 2 h; selectivity ratio [21]: 11000; Stability [22]: Unstable; half-life [23]: < 2 h; CC50 [10]: > 25 µM; half-life [24]: < 0.333 h
15 | CCCCCCCCCCCCCCCCSSCCOP(=O)(CO[C@H](C)Cn1cnc2c(N)ncnc21)OCCSSCCCCCCCCCCCCCCCC | > 1 | 4 |  | > 25 | 6.32 | CC50 [12]: > 25 µM; CC50 at 144 h [13]: > 25 µM
16 | CCCCCCCCCCCCCCCCSSCCOP(=O)(CO[C@H](C)Cn1cnc2c(N)ncnc21)OC (some centres undefined) |  | 1500 | 38.2 |  | 0.026 | 
17 | CCCCCCCCCCCCCCCCSSCCOP(=O)(CO[C@H](C)Cn1cnc2c(N)ncnc21)OCCCCCCCC (some centres undefined) |  | > 50 |  |  | 0.911 | CC50 [12]: > 50 µM
18 | CCCCCCCCCCCCCCCCSSCCOP(=O)(CO[C@H](C)Cn1cnc2c(N)ncnc21)OCCCC (some centres undefined) |  | 150 | 27.9 |  | 0.19 | 
19 | CCCCCCCCCCCCCCSSCCOP(=O)(CO[C@H](C)Cn1cnc2c(N)ncnc21)OCCSSCCCCCCCCCCCCCC | > 1 | > 529 |  | > 100 | 0.189 | CC50 [12]: > 100 µM; CC50 at 144 h [13]: > 100 µM
20 | C[C@H](Cn1cnc2c(N)ncnc21)OCP(=O)(O)OCCSSCCO | > 8.6 | > 62.1 | > 100 | 11.6 | 1.61 | t1/2 [17]: < 0.567 h; CC50 [10]: > 100 µM; half-life [24]: 3.5 h
21 | CCCCCCCCCCCCCCSSCCOP(=O)(O)CO[C@H](C)Cn1cnc2c(N)ncnc21.N | > 56 | 28000 to 30000 | 14 | 0.444 | 0.0005 | t1/2 [17]: > 24 h; half-life [18]: < 2 h; Stability [19]: Unstable; half-life [20]: < 2 h; selectivity ratio [21]: 11000; Stability [22]: Unstable; half-life [23]: < 2 h; CC50 [10]: > 25 µM
22 | CCCCCCCCCCCCCCCCSSCCOP(=O)(CO[C@H](C)Cn1cnc2c(N)ncnc21)OCC(C)(C)C (mixture of isomers) |  | > 700 | > 100 |  | 0.14 | 
23 | Nc1ncnc2c1ncn2CCOCP(=O)(O)O [ADEFOVIR] |  |  |  |  |  | bioavailability [25]: < 1%; bioavailability [26]: 8 to 11%
24 | C[C@H](Cn1cnc2c(N)ncnc21)OCP(=O)(O)O [TENOFOVIR ANHYDROUS] |  | > 300 | > 100 |  | 0.319 | bioavailability [27]: 2%
25 | CC(C)OC(=O)OCOP(=O)(CO[C@H](C)Cn1cnc2c(N)ncnc21)OCOC(=O)OC(C)C [TENOFOVIR DISOPROXIL FUMARATE] | 86 to 190 | 9500 | 43.7 | 0.34 | 0.0046 | selectivity ratio [21]: 1300; CC50 at 144 h [13]: 29.2 to 64.5 µM
26 | CCCCCCCCCCCCCCCCOCCCOP(=O)(O)CO[C@H](C)Cn1cnc2c(N)ncnc21 [TENOFOVIR EXALIDEX] |  | > 5000 | > 100 |  | 0.02 | 
